Screens from PubChem.
CHRM5 antagonist: human M5 muscarinic receptor antagonists, primary screen, CHO cells, Fluo-8 calcium fluorescence; Muscarinic acetylcholine receptor M5 (Homo sapiens), P08912; CHO-hM5 cells, ACh EC80; inhibition, % at 3 µM; hit rate 0.59% among 360,000; AID 624040, 2012;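 active = inhibition above a per-plate cutoff, the mean of that plate's test compounds plus 3 SD, cut at about 27% in these data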
Target sequence (P08912 whole entry, looked up): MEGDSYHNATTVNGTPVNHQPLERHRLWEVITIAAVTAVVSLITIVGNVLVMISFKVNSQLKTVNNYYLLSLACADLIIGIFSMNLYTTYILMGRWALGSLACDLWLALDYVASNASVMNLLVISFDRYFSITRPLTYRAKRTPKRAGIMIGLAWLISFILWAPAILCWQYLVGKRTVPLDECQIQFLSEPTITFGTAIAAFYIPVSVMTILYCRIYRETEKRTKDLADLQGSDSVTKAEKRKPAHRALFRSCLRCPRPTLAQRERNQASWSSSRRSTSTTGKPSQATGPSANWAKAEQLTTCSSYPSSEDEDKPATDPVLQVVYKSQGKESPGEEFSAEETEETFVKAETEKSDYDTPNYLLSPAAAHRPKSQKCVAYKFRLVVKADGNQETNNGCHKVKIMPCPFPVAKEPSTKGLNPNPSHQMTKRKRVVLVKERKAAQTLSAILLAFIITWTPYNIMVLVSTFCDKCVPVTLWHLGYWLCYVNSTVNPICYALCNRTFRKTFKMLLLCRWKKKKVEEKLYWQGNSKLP
M5 ag: human M5 muscarinic receptor agonists, primary screen, CHO-K1 cells, Fluo-8 calcium fluorescence. hit rate 0.19% among 360,000. CHO-K1 hM5 cells; 0% DMSO wells, 100% maximal acetylcholine response. activation, % at 3 µM. Muscarinic acetylcholine receptor M5 (Homo sapiens), P08912;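 active = activation above the run's mean over test compounds plus 3 SD, cut at about 23% in these data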;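 note: signal is peak over basal fluorescence ratio across the kinetic read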
M4 PAM: human M4 muscarinic receptor positive allosteric modulators, primary screen, CHO-K1 cells, Fluo-8 calcium fluorescence; hit rate 0.4% among 360,000; AID 624126, 2012; Muscarinic acetylcholine receptor M4 (Homo sapiens), P08173; activation, % at 3 µM; CHO-K1 hM4/Gqi5, ACh EC20; 0% = ACh EC20, 100% = maximal ACh;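 active = activation above its plate's cutoff, the mean activation of sample wells plus 3 SD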
CHRM4 antagonist: human M4 muscarinic receptor antagonists, primary screen, CHO cells, Fluo-8 calcium fluorescence. Muscarinic acetylcholine receptor M4 (Homo sapiens), P08173. CHO-hM4 cells, ACh EC80. inhibition, % at 3 µM. hit rate 0.73% among 360,000. AID 624125, 2012;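 active = inhibition above its plate's cutoff, the mean inhibition of sample wells plus 3 SD, cut at about 27% in these data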
CHRM4 agonist: human M4 muscarinic receptor agonists, primary screen, CHO-K1 cells, Fluo-8 calcium fluorescence; hit rate 0.14% among 360,000; Muscarinic acetylcholine receptor M4 (Homo sapiens), P08173; activation, % at 3 µM; CHO-K1 hM4/Gqi5; vehicle 0%, full acetylcholine response 100%;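 active = activation above the run mean over all test wells plus 3 SD, cut at about 32% in these data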;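 note: peak over basal fluorescence ratio per well then scaled between controls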
M5 PAM: human M5 muscarinic receptor positive allosteric modulators, primary screen, CHO-K1 cells, Fluo-8 calcium fluorescence | hit rate 0.3% among 360,000 | Muscarinic acetylcholine receptor M5 (Homo sapiens), P08912 | activation, % at 3 µM | CHO-K1 hM5, ACh EC20 PAM; 0% = ACh EC20, 100% = ACh EC100;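 active = activation above the run cutoff, the mean activation of all test compounds plus 3 SD, cut at about 18% in these data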
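Assay system: CHO-K1 hM5 cells. Also added: acetylcholine at EC20 concentration, added after compound. Dosing: 3 µM, single dose. Times: compound preincubation 140 s before EC20 acetylcholine addition. Signal: Fluo-8 calcium fluorescence. Measure: % activation relative to EC20 and EC100 ACh responses. Repeats: singlicate, one well per test compound.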
Hits are given with their value; . = inactive. Rows were chosen to be rich in hits. Some 1.8% of all compounds tested hit in one or more screens of this group.

SMILES	CHRM5 antagonist	M5 ag	M4 PAM	CHRM4 antagonist	CHRM4 agonist	M5 PAM
CC(C)(C)NCCC(O)c1cc(C(F)(F)F)nc2c(C(F)(F)F)cccc12 (centres undefined)	.	.	.	.	.	.
COc1ccccc1CC(=O)NNS(=O)(=O)c1ccccc1[N+](=O)[O-]	.	.	.	.	.	.
CCOC(=O)c1c(NC(=O)CN2CCN(S(=O)(=O)c3cc(Cl)ccc3Cl)CC2)sc(C(=O)N(C)C)c1C	.	.	.	41	.	.
COc1cccc(NC(=O)Nc2ccc3nc(C)c(C)nc3c2)c1	.	.	.	.	.	.
CCc1ccc(C2CC(=O)N3CN(c4ccccc4)CSC3=C2C#N)cc1 (centres undefined)	.	.	.	.	.	.
Cc1cccc(CN2C(=O)/C(=C\c3ccc(C(=O)NCCN4CCOCC4)cc3)Sc3ccccc32)c1	31	.	.	.	.	.
CCOC(=O)CP(=O)(c1ccccc1)c1ccccc1	.	.	.	.	.	.
Cc1ccc(N2CCN(C(=O)C(=O)c3cccc(Br)c3)CC2)cc1	.	.	.	.	.	.
OC[C@@H]1CN(Cc2ccc(-c3ccccc3)cc2)C[C@H](n2cnc3c(NCc4ccco4)ncnc32)O1	.	.	.	29.0	.	.
CCCC(=O)c1c(NC(C)C)cc(C)oc1=O	.	.	38.6	.	.	.
CC1Cc2ccccc2N1S(=O)(=O)c1cccc(C(=O)NCc2ccco2)c1 (centres undefined)	.	.	.	.	.	.
COc1ccc(C(=O)NNC(=S)NC(=O)c2cccnc2)cc1	.	.	.	.	.	.
O=C(C[n+]1cc(-c2ccccc2)n2c1CCC2)N1c2ccccc2Sc2ccccc21	51.9	.	.	64.3	.	.
CN(C)C(CNC(=O)c1ccc(C(F)(F)F)cc1)c1ccco1 (centres undefined)	.	.	.	.	.	.
Cn1cnc(S(=O)(=O)N2CCN(c3cccc(Cl)c3)CC2)c1	.	.	.	.	.	.
CCCCNC(=O)c1ccc(SCC(=O)N(CC)CC)c([N+](=O)[O-])c1	.	.	.	.	.	18.9
Cc1nccc(-c2sc(-c3cccs3)nc2C)n1	.	.	69	.	.	.
COc1ccc(CCNS(=O)(=O)c2ccc3c(c2)NC(=O)CCS3)cc1OC	.	.	.	.	.	20
C=CCOC(=O)C1=C[C@H](c2ccc(Br)cc2)C[C@H](OCc2ccc(CO)cc2)O1	.	.	.	.	.	.
c1cc2c(cc1C1=NNC(=NC3CC3)SC1)OCCO2	100	.	.	.	.	.
Cc1ccc(C)c(CC(=O)N2CCCC(c3cc(C(=O)Nc4ccccc4Cl)no3)C2)c1 (centres undefined)	.	.	.	.	.	.
COc1cccc(NC(=O)Nc2cc(Cl)ccc2C)c1	32	.	.	.	.	.
CC1Cc2nc(SCC(=O)c3ccccc3)n(Cc3ccccc3)c(=O)c2S1 (centres undefined)	.	.	.	.	.	.
CCCCCCCCCn1c2c(c(=N)c3c1CCC3)CCC2	39.9	.	.	50.0	.	.
Clc1cccc2sc(N3CCCC3)nc12	.	.	.	.	.	.
CC(CN(C)C)CN1c2ccccc2CCc2ccccc21 (centres undefined)	99	.	.	87	.	.
Cc1ccc(/C=N/N2CCN(Cc3cccc4ccccc34)CC2)o1	.	.	.	29.5	.	.
CCOC(=O)C1CCN(C(=O)c2ccc(C)o2)CC1	.	.	.	100.1	.	.
